In ChEMBL document CHEMBL1921692 (J Med Chem, 2011):
Values after ≈ are worked out from the molar mass of the structure shown.

What was measured:
[1] = biological target: T1, Growth hormone secretagogue receptor type 1 (Homo sapiens, UniProt Q92847); experiment: Agonist activity at human GRLN receptor expressed in HEK293 cells assessed as calcium binding by Ca2+ bioluminescence aequorin assay; type: functional, cell-based
Method in brief: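 HEK-293 cells expressing human GRLN. Ca2+ bioluminescence read out by aequorin. Duplicate samples, maximum tolerated interassay variability ±10%. Full agonism defined as maximal response >70% of that of octanoylated human ghrelin.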

[2] = biological target: T1, Growth hormone secretagogue receptor type 1; experiment: Displacement of [125I-His9]-ghrelin from human GRLN receptor by radioligand binding assay
Method in brief: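 Competitive binding on isolated membranes expressing GRLN, with 125I-His-9 octanoylated ghrelin as radioligand.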

[3] = Dissociation constant, pKa of the compound; type: physicochemical
[4] = Elimination half life in Sprague-Dawley rat at 2 m/kg, iv; type: ADME, organism-based; settings: in vivo, read-out: beta t1/2
[5] = Volume of distribution at steady state in Sprague-Dawley rat at 2 m/kg, iv; type: ADME, organism-based; settings: in vivo, read-out: Vdss
[6] = Clearance in Sprague-Dawley rat at 2 m/kg, iv; type: ADME, organism-based; settings: in vivo
[7] = AUC (0 to infinity) in Sprague-Dawley rat at 8 mg/kg, po; type: ADME, organism-based; design: time infinity, dose 8 mg/kg, route oral; settings: plasma
Method in brief: (§1)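 Male Sprague−Dawley rats (250 ± 20 g), 3 per compound in a single experiment, gavage 8 mg/kg in physiological saline. Blood taken at 12 time points over 6 h into K3EDTA tubes. Plasma stored at −20 °C, assayed by LC-MS/MS, noncompartmental analysis.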

Rattus norvegicus = experiment: Induction of gastric emptying in overnight-fasted iv dosed Wistar rat measured after 15 mins by […] analysis; type: functional, organism-based, Stomach
Method in brief: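 Overnight-fasted male Wistar rats (200 ± 20 g), N = 5 per point. Compound given IV in 9% 2-hydroxypropyl-β-cyclodextrin together with an oral 2% methylcellulose meal containing 0.05% phenol red (2 mL). Sacrifice 15 min later; phenol red left in stomach read at 560 nm. […] Metoclopramide positive control at 10 mg/kg IV.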

[8] = Oral bioavailability in Sprague-Dawley rat at 8 mg/kg; settings: in vivo
[9] = Cmax in Sprague-Dawley rat at 8 mg/kg, po; type: ADME, organism-based; design: dose 8 mg/kg, route oral; settings: in vivo; method in brief: as §1
[10] = Aqueous solubility of the compound; type: physicochemical

T1 sequence (Q92847 whole entry): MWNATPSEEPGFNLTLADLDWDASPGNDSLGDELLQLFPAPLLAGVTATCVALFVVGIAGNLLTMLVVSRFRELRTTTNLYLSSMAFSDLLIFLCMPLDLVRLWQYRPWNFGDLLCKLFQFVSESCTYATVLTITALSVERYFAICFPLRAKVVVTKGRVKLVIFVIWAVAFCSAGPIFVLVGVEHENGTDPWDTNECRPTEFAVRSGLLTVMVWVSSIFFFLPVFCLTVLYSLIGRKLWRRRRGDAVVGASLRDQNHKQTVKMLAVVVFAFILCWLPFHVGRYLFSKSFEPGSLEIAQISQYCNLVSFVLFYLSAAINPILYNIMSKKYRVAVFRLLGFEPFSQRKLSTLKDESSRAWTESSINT

SMILES	EC50 [1] [nM]	Ki [2] [nM]	also measured
C[C@@H]1C(=O)N[C@H](Cc2ccc(C(F)(F)F)cc2)C(=O)NCCCc2ccccc2OCCN[C@@H](C2CC2)C(=O)N1C	11	7	
CC[C@H](C)[C@@H]1NCCOc2ccccc2CCCNC(=O)[C@@H](Cc2ccccc2)NC(=O)[C@@H](C)N(C)C1=O		6.4	
CN1CC(=O)N[C@H](Cc2ccccc2)C(=O)NCCCc2ccccc2OCCN[C@@H](CCCCN)C1=O		1100	
C[C@@H]1C(=O)N[C@H](Cc2ccc(F)cc2)C(=O)NCCCc2ccccc2O[C@@H](C)CN[C@@H](C2CC2)C(=O)N1C	26	56	
C[C@@H]1C(=O)N[C@H](Cc2ccccc2F)C(=O)NCCCc2ccccc2OCCN[C@@H](C2CC2)C(=O)N1C		6.2	
CCCC[C@H]1NC(=O)CN(C)C(=O)[C@H](CCC)NCCOc2ccccc2CCCNC1=O		400	
CCC[C@@H]1NCCOc2ccccc2CCCNC(=O)[C@H](Cc2ccccc2)NC(=O)CN(C)C1=O		380	
CCC[C@@H]1NCCOc2ccccc2CCCNC(=O)[C@@H](Cc2ccccc2)NC(=O)[C@@H](C)NC1=O		500	
CC[C@H](C)[C@@H]1NC[C@@H](C)Oc2ccccc2CCCNC(=O)[C@@H](Cc2ccccc2)NC(=O)[C@@H](C(C)C)NC1=O		380	
C[C@@H]1C(=O)N[C@H](Cc2ccccc2)C(=O)NCCCc2ccccc2OCCN[C@@H](C2CC2)C(=O)N1C	23	4.4	pKa [3]: 6.72
CCC[C@@H]1NCCOc2ccccc2CCCNC(=O)[C@@H](Cc2ccccc2)NC(=O)[C@@H](C)N(C)C1=O	40	16	pKa [3]: 6.45
CC[C@H]1NC(=O)[C@H]([C@@H](C)CC)NC[C@@H](C)Oc2ccccc2CCCNC(=O)[C@@H](Cc2ccccc2)NC1=O		35	
C[C@@H]1CN[C@@H](C2CC2)C(=O)N(C)[C@H](C)C(=O)N[C@H](Cc2ccccc2)C(=O)NCCCc2ccccc2O1		34	half-life [4]: 32 min; Vd [5]: 1.3 L/kg; clearance [6]: 25 mL/min/kg
C[C@@H]1C(=O)N[C@H](Cc2ccc(F)cc2)C(=O)NCCCc2ccccc2OCCN[C@@H](C2CC2)C(=O)N1C		7.3	half-life [4]: 14 min; Vd [5]: 1.4 L/kg; clearance [6]: 72 mL/min/kg
C[C@@H]1C(=O)N[C@H](Cc2ccc(F)cc2)C(=O)NCCCc2cccc3c2O[C@@H](CC3)CN[C@@H](C2CC2)C(=O)N1C		19	
CCC[C@@H]1NCCOc2ccccc2CCCNC(=O)[C@@H](Cc2ccccc2)NC(=O)[C@H](C)N(C)C1=O		580	
CC1COc2ccccc2CCCNC(=O)[C@@H](Cc2ccc(F)cc2)NC(=O)[C@@H](C)N(C)C(=O)[C@H](C2CC2)N1 (mixture of isomers)	760	9	
CC(C)C[C@@H]1NCCOc2ccccc2CCCNC(=O)[C@@H](Cc2ccccc2)NC(=O)[C@@H](C)N(C)C1=O		25	
C[C@@H]1C(=O)N[C@H](Cc2ccc(F)cc2)C(=O)NCCCc2cc(F)ccc2OCCN[C@@H](C2CC2)C(=O)N1C		58	
Cc1ccc(C[C@H]2NC(=O)[C@@H](C)N(C)C(=O)[C@H](C3CC3)NCCOc3ccccc3CCCNC2=O)cc1	8.2	5	

SMILES	EC50 [1] [nM]	Ki [2] [nM]	also measured
C[C@@H]1CN[C@@H](C2CC2)C(=O)N(C)[C@H](C)C(=O)N[C@H](Cc2ccc(F)cc2)C(=O)NCCCc2ccc(F)cc2O1		61	AUC(0-inf) [7]: 2.08 µM·h; EC50 (Rattus norvegicus): 1.38 mg/kg; bioavailability [8]: 15%; half-life [4]: 66 min; Vd [5]: 0.9 L/kg; Cmax [9]: 750 nM; clearance [6]: 9 mL/min/kg
CC[C@H](C)[C@@H]1NCCCCCCCCNC(=O)[C@@H](Cc2ccccc2)NC(=O)[C@@H](C)N(C)C1=O		1500	
C[C@@H]1CN[C@@H](C2CCCCC2)C(=O)N(C)[C@H](C)C(=O)N[C@H](Cc2ccc(F)cc2)C(=O)NCCCc2ccccc2O1	49	0.38	half-life [4]: 74 min; solubility [10]: ≤ 10 µg/mL; Vd [5]: 4.7 L/kg; clearance [6]: 43 mL/min/kg
CC[C@H](C)[C@@H]1NCCOc2ccccc2CCNC(=O)[C@@H](Cc2ccccc2)NC(=O)[C@@H](C)N(C)C1=O	530	210	
CC[C@H](C)[C@@H]1NCCCc2ccccc2CCCCNC(=O)[C@@H](Cc2ccccc2)NC(=O)[C@@H](C)N(C)C1=O	360	78	
CCC[C@H](NCCOc1ccccc1/C=C/CNC(C)=O)C(=O)N(C)CC(=O)N[C@H](Cc1ccccc1)C(N)=O		> 10000	
CCC[C@@H]1NCCOc2ccccc2CCCNC(=O)[C@@H](Cc2ccc(O)cc2)NC(=O)CN(C)C1=O	39	120	
CC[C@H](C)[C@@H]1NCCOc2ccccc2CCCNC(=O)[C@@H](CCc2ccccc2)NC(=O)[C@@H](C)N(C)C1=O		43	
CC[C@H](C)[C@@H]1NCCCc2ccccc2CCNC(=O)[C@@H](Cc2ccccc2)NC(=O)[C@@H](C)N(C)C1=O		400	
CCC[C@@H]1NC[C@@H](C)Oc2ccccc2CCCNC(=O)[C@@H](Cc2ccc(F)cc2)NC(=O)[C@@H](C)N(C)C1=O		34	half-life [4]: 29 min; solubility [10]: 100 µg/mL (≈ 185 µM); Vd [5]: 1.7 L/kg; clearance [6]: 41 mL/min/kg
C[C@@H]1CN[C@@H](C2CC2)C(=O)N(C)[C@H](C)C(=O)N[C@H](Cc2ccc(Cl)cc2)C(=O)NCCCc2ccccc2O1	18	15	AUC(0-inf) [7]: 1.23 µM·h; EC50 (Rattus norvegicus): 0.84 mg/kg; bioavailability [8]: 22%; half-life [4]: 41 min; Vd [5]: 1.4 L/kg; Cmax [9]: 670 nM; clearance [6]: 24 mL/min/kg
CC[C@H](C)[C@@H]1NC[C@@H](C)Oc2ccccc2CCCNC(=O)[C@@H](Cc2ccc(F)cc2)NC(=O)[C@@H](C)N(C)C1=O		32	half-life [4]: 44 min; solubility [10]: 100 µg/mL (≈ 180 µM); Vd [5]: 2.5 L/kg; clearance [6]: 40 mL/min/kg
C[C@@H]1C(=O)N[C@H](Cc2ccc(F)cc2)C(=O)NCCCc2cccc3c2O[C@H](CC3)CN[C@@H](C2CC2)C(=O)N1C	85	0.9	half-life [4]: 59 min; Vd [5]: 1.1 L/kg; clearance [6]: 13 mL/min/kg
CN1CC(=O)N[C@H](Cc2ccccc2)C(=O)NCCCc2ccccc2OCCN[C@@H](Cc2ccccc2)C1=O		670	
CC[C@H](C)[C@@H]1NCCCc2ccccc2CCCNC(=O)[C@@H](Cc2ccccc2)NC(=O)[C@@H](C)N(C)C1=O		81	
CCC[C@@H]1NCCOc2ccccc2CCCNC(=O)[C@@H](Cc2ccccc2)NC(=O)CN(C)C1=O		68	
CC(C)[C@@H]1NC[C@@H](C)Oc2ccccc2CCCNC(=O)[C@@H](Cc2ccc(F)cc2)NC(=O)[C@@H](C)N(C)C1=O		104	half-life [4]: 34 min; Vd [5]: 2 L/kg; clearance [6]: 40 mL/min/kg
CC[C@H](C)[C@@H]1NCCCC/C=C/CCNC(=O)[C@@H](Cc2ccccc2)NC(=O)[C@@H](C)N(C)C1=O (mixture of isomers)	310	160	
C[C@@H]1C(=O)N[C@H](Cc2cccc(F)c2)C(=O)NCCCc2ccccc2OCCN[C@@H](C2CC2)C(=O)N1C		21	
CCC[C@H]1NCCOc2ccccc2CCCNC(=O)[C@@H](Cc2ccccc2)NC(=O)CN(C)C1=O		1200	
